Active and inactive are the calls of the source. The calls are words filed in the database; no cut-off is given here.
Key:
[1] = Antioxidant activity assessed as DPPH radical scavenging activity at 20 mg/ml after 30 mins; type: functional
Method in brief: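 Samples were 20 mg/mL solutions in ethanol, mixed with 0.15 mM ethanolic DPPH (80 µL sample plus 120 µL DPPH). Mixtures were incubated 30 min at 25 °C and absorbance read at 517 nm. Ethanol plus DPPH served as the control. % scavenging = [1-(Ai-Aj)/Ac]×100. Run in triplicate.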

PC-12 [2] = assay: Cytoprotective activity against H2O2-induced damage in rat PC12 cells assessed as increase in cell viability at 5 uM preincubated for 1 hr followed by H2O2 challenge measured after 24 hrs by MTT assay; type: functional, cell-based
Method in brief: (§1)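 PC12 cells at 5×10^3/well, attached overnight. Pretreated with 5 µM compound for 1 h or 24 h, then 400 µM H2O2 for 24 h. MTT (5 mg/mL) for 4 h at 37 °C, formazan dissolved in DMSO, OD read at 490 nm. Viability given as % of untreated control.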

Rattus norvegicus [3] = assay: Antiischemic stroke activity in Sprague-Dawley rat middle cerebral artery occlusion-induced ischemia-reperfusion injury model assessed as decrease in infarct size at 0.2 mg/kg, icv as nanoparticle measured after 72 hrs by TTC staining-based assay; type: functional, organism-based
Method in brief: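 Male Sprague-Dawley rats (250-280 g), n = 7 per group. Nanoparticle-loaded drug (0.2 mg/kg) or isovolumetric saline or vehicle (polymer:DMSO:distilled water 50 mg:1 mL:3 mL) given by intracerebroventricular injection 2 h before MCAO. Filament occlusion for 2 h, then 72 h reperfusion. Brain slices stained with TTC at 37 °C for 30 min, photographed, and infarct area quantified by image analysis.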

Rattus norvegicus [4] = assay: Antiischemic stroke activity in Sprague-Dawley rat middle cerebral artery occlusion-induced ischemia-reperfusion injury model assessed as decrease in neurological score at 0.2 mg/kg, icv as nanoparticle measured after 72 hrs by Longa's method; type: functional, organism-based
Method in brief: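 Male Sprague-Dawley rats (250-280 g), n = 7 per group. Intracerebroventricular injection of nanoparticle formulation 0.2 mg/kg 2 h before MCAO. Vehicle was polymer:DMSO:distilled water (50 mg:1 mL:3 mL). Intraluminal thread (about 1.8 cm) via ECA, 2 h occlusion, then 72 h reperfusion. Neurological deficit scored at 72 h on Longa's 0–4 scale. Mean ± SD, n ≥ 6.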

PC-12 [5] = assay: Cytotoxicity against rat PC12 cells assessed as decrease in cell viability at 5 uM after 72 hrs by MTT assay; type: cell-based; settings: pc-12, 72 h
Method in brief: (§2)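 PC12 cells at 5×10^3/well, attached overnight. Exposed to 5 µM compound for 24 h or 72 h without H2O2. MTT 4 h at 37 °C, formazan dissolved in DMSO, OD 490 nm. Viability as % of untreated control.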

[6] = molecular target: T1, Nuclear factor erythroid 2-related factor 2 (Rattus norvegicus) (UniProt O54968); assay: Induction of Nrf2 translocation in nucleus of rat PC12 cells assessed as upregulation of HO-1 protein expression after 24 hrs by Western blot method; type: cell-based
T1 sequence (whole entry): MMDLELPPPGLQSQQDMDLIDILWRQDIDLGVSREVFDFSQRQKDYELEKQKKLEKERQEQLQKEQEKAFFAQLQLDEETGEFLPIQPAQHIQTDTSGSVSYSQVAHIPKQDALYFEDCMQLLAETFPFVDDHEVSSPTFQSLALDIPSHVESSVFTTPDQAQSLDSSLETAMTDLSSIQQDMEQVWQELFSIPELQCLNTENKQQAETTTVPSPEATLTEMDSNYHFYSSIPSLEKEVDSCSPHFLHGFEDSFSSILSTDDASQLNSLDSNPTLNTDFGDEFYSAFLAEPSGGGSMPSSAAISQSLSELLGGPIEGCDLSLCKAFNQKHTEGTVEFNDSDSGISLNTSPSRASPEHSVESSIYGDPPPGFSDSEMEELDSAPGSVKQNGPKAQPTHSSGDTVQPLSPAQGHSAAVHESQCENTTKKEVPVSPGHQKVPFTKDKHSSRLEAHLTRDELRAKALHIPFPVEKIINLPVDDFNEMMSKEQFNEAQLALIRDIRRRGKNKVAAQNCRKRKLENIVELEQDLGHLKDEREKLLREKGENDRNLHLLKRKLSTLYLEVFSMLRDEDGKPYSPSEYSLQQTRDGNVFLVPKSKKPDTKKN
Method in brief: (§3)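 PC12 cells treated 24 h at 2.5, 5 or 10 µM; reference compounds at 10 µM. Lysed in ice-cold RIPA, run on 10% SDS-PAGE and transferred to PVDF. Probed with anti-HO-1 (1:300) and GAPDH (1:1000) overnight at 4 °C, then HRP anti-rabbit IgG 1 h. Mean ± SD, n = 3, one-way ANOVA with Tukey test.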

PC-12 [7] = assay: Cytoprotective activity against H2O2-induced damage in rat PC12 cells assessed as increase in cell viability preincubated for 1 to 24 hrs followed by H2O2 challenge measured after 24 hrs by MTT assay; type: functional, cell-based
Method in brief: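 PC12 cells at 5×10^3/well, attached overnight. Pretreated 1 h or 24 h at 2.5, 5 or 7.5 µM, then 400 µM H2O2 for 24 h. MTT 4 h at 37 °C, DMSO solubilisation, OD 490 nm. Viability as % of control. Mean ± SD, n = 3, one-way ANOVA with Tukey test.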

[8] = molecular target: T1, Nuclear factor erythroid 2-related factor 2 (Rattus norvegicus); assay: Induction of Nrf2 translocation in nucleus of rat PC12 cells assessed as upregulation of HO-1 protein expression at 5 uM after 24 hrs by Western blot method
PC-12 [9] = assay: Cytoprotective activity against H2O2-induced damage in rat PC12 cells assessed as decrease in MDA levels preincubated for 1 to 24 hrs followed by H2O2 challenge measured after 16 hrs; type: functional, cell-based
Method in brief: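 PC12 cells in DMEM with 10% FBS at 37 °C, 5% CO2. Pre-incubated 1 h or 24 h with compound (2.5, 5, 7.5 µM; reference compounds 5 µM), then exposed to 700 µM H2O2 for 16 h. Supernatant taken after centrifugation at 1600 × g for 10 min at 4 °C, and MDA measured with a kit. Mean ± SD, n = 3, one-way ANOVA with Tukey test.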

PC-12 [10] = assay: Cytoprotective activity against H2O2-induced damage in rat PC12 cells assessed as increase in cell viability at 5 uM preincubated for 24 hrs followed by H2O2 challenge measured after 24 hrs by MTT assay; type: functional, cell-based; method in brief: as §1
PC-12 [11] = assay: Cytoprotective activity against H2O2-induced damage in rat PC12 cells assessed as decrease in ROS accumulation at 5 uM preincubated for 1 to 24 hrs followed by H2O2 challenge measured after 3 hrs by DCFH-DA dye-based flow cytometric method; type: functional, cell-based
Method in brief: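 PC12 cells seeded at 3 × 10^5/mL and attached overnight. Pre-incubated 1 h or 24 h with 5 µM compound, then H2O2 for 3 h. Loaded with DCFH-DA at 37 °C for 30 min, detached enzymatically, washed in PBS, filtered and analysed by flow cytometry. Mean ± SD, n = 3.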

[12] = molecular target: T1, Nuclear factor erythroid 2-related factor 2 (Rattus norvegicus); assay: Induction of Nrf2 translocation in nucleus of rat PC12 cells at 5 uM after 6 hrs by DAPI staining-based fluorescence microscopic method; type: cell-based
Method in brief: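 PC12 cells on coverslips treated with 5 µM compound for 6 h. Fixed in 4% paraformaldehyde (20 min, 4 °C), permeabilised with 1% Triton X-100, blocked with 1% BSA. Anti-Nrf2 (1:300) overnight at 4 °C, then PE-labelled secondary (1:300) 1 h in the dark. DAPI counterstain, imaged by fluorescence microscopy.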

PC-12 [13] = assay: Cytotoxicity against rat PC12 cells assessed as decrease in cell viability at 5 uM after 24 hrs by MTT assay; type: cell-based; settings: pc-12, 24 h; method in brief: as §2
[14] = molecular target: T1, Nuclear factor erythroid 2-related factor 2 (Rattus norvegicus); assay: Induction of Nrf2 translocation in nucleus of rat PC12 cells assessed as upregulation of HO-1 protein expression at 10 uM after 24 hrs by Western blot method; type: cell-based; method in brief: as §3

Row | SMILES | Activity [1] | Activity (PC-12 [2]) | other results
1 | O=C1/C(=C/c2ccc(O)c(O)c2)CN(C2CC2)C/C1=C\c1ccc(O)c(O)c1 | Active | Active | –
2 | CCOC(=O)N1C/C(=C\c2ccc(O)c(O)c2)C(=O)/C(=C/c2ccc(O)c(O)c2)C1 | Active | Active | –
3 | O=C1/C(=C/c2ccc(O)c(O)c2)CN(CCc2ccccc2)C/C1=C\c1ccc(O)c(O)c1 | Active | Active | –
4 | CC1=NN(c2ccccc2)C(=O)C1 | – | – | Activity (Rattus norvegicus [3]): Active; Activity (Rattus norvegicus [4]): Active
5 | O=C1C(=Cc2ccc(O)c(O)c2)CC/C1=C\c1ccc(O)c(O)c1 | Active | Active | Activity (Rattus norvegicus [3]): Active; Activity (PC-12 [5]): Toxic; Activity [6]: Dose-dependent effect; Activity (PC-12 [7]): Dose-dependent effect; Activity [8]: inactive; Activity (PC-12 [9]): Dose-dependent effect; Activity (PC-12 [10]): Active; Activity (PC-12 [11]): Active; Activity [12]: Active; Activity (Rattus norvegicus [4]): Active; Activity (PC-12 [13]): Non-Toxic
6 | CN1C/C(=C\c2ccc(O)c(O)c2)C(=O)/C(=C/c2ccc(O)c(O)c2)C1 | Active | Active | –
7 | O=C1/C(=C/c2ccc(O)c(O)c2)CNC/C1=C\c1ccc(O)c(O)c1 | Active | Active | Activity (PC-12 [5]): Toxic; Activity (PC-12 [10]): Active; Activity (PC-12 [13]): Non-Toxic
8 | O=C1/C(=C/c2ccc(O)c(O)c2)CN(Cc2ccccc2)C/C1=C\c1ccc(O)c(O)c1 | Active | Active | –
9 | O=C1/C(=C/c2ccc(O)c(O)c2)CN(C(=O)OCc2ccccc2)C/C1=C\c1ccc(O)c(O)c1 | Active | Active | –
10 | O=C1C(=Cc2ccc(O)c(O)c2)CCC/C1=C\c1ccc(O)c(O)c1 | Active | Active | –
11 | O=C1/C(=C/c2ccc(O)c(O)c2)COC/C1=C\c1ccc(O)c(O)c1 | Active | Active | Activity (PC-12 [5]): Toxic; Activity (PC-12 [10]): Active; Activity (PC-12 [13]): Non-Toxic
12 | O=C1/C(=C/c2ccc(O)c(O)c2)CSC/C1=C\c1ccc(O)c(O)c1 | Active | Active | –
13 | C[C@H](Cc1ccc(O)c(O)c1)[C@@H](C)Cc1ccc(O)c(O)c1 | Active | Active | Activity [14]: Active; Activity [12]: Active
14 | CC(C)(C)c1cc(O)ccc1O | – | – | Activity [14]: Active; Activity [12]: Active
15 | CCCN1C/C(=C\c2ccc(O)c(O)c2)C(=O)/C(=C/c2ccc(O)c(O)c2)C1 | Active | Active | –

Reference: ChEMBL document CHEMBL4251559, “Design, synthesis, and evaluation of NDGA analogues as potential anti-ischemic stroke agents” (Eur J Med Chem, 2018)
